Reference: ChEMBL document CHEMBL2406970, “Synthesis and bioevaluation of a series of α-pyrone derivatives as potent activators of Nrf2/ARE pathway (part I)” (Eur J Med Chem, 2013)
Calls of active or inactive are those of the source. The rule behind the calls is not given here.

Columns and labels:
[1] = molecular target: T1, Keap1/Nrf2 (Homo sapiens) (UniProt Q16236+Q14145); assay: Induction of Nrf2/Keap1 in human HCT116 cells assessed as induction of ARE activity at 20 uM after 12 hrs by luciferase reporter gene assay relative to control; assay type: cell-based; conditions: HCT-116
T1 sequence (Q14145 whole entry, looked up, one chain of several): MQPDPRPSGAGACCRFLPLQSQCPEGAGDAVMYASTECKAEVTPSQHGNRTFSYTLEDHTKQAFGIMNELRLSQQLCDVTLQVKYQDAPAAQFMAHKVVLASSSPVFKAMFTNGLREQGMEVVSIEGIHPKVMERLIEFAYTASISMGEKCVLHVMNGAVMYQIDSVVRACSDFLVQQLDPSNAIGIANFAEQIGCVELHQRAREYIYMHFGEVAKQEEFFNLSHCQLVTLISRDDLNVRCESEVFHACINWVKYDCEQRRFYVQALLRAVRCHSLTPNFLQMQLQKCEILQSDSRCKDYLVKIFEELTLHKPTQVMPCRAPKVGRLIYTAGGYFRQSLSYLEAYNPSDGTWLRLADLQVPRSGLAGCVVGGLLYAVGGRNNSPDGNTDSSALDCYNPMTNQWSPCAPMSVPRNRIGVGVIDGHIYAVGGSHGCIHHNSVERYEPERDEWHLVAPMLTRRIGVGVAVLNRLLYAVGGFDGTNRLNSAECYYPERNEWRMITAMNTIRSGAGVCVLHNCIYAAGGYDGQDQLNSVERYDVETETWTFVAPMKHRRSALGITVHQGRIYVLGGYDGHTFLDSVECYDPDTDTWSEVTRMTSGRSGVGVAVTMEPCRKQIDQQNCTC

[2] = molecular target: T1, Keap1/Nrf2 (Homo sapiens); assay: Induction of Nrf2/Keap1 in human HepG2-ARE-C8 cells assessed as induction of ARE activity at 50 uM after 12 hrs by luciferase reporter gene assay relative to control
HCT-116 [3] = assay: Cytotoxicity against human HCT116 cells by MTT assay; assay type: functional, cell-based
How it was run: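 HCT116 cells were cultured in McCoy's 5A with 10% FBS and exposed to a range of compound concentrations. MTT was added for 4 h, the solution removed and DMSO added. OD was read at 570 nm, and inhibition calculated as [1 − (OD_test − OD_blank)/(OD_control − OD_blank)] × 100%.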

[4] = molecular target: T2, Nuclear factor erythroid 2-related factor 2 (Homo sapiens) (UniProt Q16236); assay: Activation of NRF2 in human HCT116 cells assessed as ERK1/2 phosphorylation at 20 uM after 30 mins to 1 hr by Western blot analysis; assay type: cell-based; conditions: HCT-116
T2 sequence (whole entry): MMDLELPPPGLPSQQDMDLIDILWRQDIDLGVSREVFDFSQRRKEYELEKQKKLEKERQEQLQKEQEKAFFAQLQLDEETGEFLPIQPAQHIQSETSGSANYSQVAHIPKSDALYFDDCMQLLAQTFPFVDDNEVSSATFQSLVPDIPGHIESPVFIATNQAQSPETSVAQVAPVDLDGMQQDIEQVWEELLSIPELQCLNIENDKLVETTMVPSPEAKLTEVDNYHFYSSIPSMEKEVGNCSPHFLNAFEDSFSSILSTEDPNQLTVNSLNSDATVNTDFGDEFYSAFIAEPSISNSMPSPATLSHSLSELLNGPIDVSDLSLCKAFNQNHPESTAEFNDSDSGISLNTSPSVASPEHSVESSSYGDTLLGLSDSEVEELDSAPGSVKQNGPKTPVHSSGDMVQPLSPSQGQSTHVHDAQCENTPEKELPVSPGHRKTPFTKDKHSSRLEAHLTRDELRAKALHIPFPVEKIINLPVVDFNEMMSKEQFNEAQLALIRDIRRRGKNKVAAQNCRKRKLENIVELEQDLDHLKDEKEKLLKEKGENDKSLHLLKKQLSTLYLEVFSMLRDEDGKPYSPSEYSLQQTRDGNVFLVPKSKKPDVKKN

[5] = molecular target: T1, Keap1/Nrf2 (Homo sapiens); assay: Induction of Nrf2/Keap1 in human HCT116 cells assessed as induction of ARE activity after 12 hrs by luciferase reporter gene assay; assay type: cell-based; conditions: HCT-116
[6] = molecular target: T1, Keap1/Nrf2 (Homo sapiens); assay: Induction of Nrf2/Keap1 in human HCT116 cells assessed as induction of ARE activity at 20 uM after 12 hrs by luciferase reporter gene assay in presence of MEK1/2 inhibitor PD98059; assay type: cell-based; conditions: HCT-116
HCT-116 [7] = assay: Induction of Nrf2 expression in human HCT116 cells at 20 uM up to 24 hrs by Western blot analysis in presence of MEK1/2 inhibitor PD98059; assay type: functional, cell-based
HCT-116 [8] = assay: Induction of nuclear translocation of Nrf2 in human HCT116 cells at 20 uM after 1 to 2 hrs by immunofluorescence staining in presence of MEK1/2 inhibitor PD98059
HCT-116 [9] = assay: Induction of nuclear translocation of Nrf2 in human HCT116 cells at 20 uM after 1 hr by Western blot analysis; assay type: functional, cell-based
HCT-116 [10] = assay: Induction of HO-1 expression in human HCT116 cells at 20 uM after 8 hrs by Western blot analysis; assay type: functional, cell-based
HCT-116 [11] = assay: Induction of NQO-1 expression in human HCT116 cells at 20 uM after 24 hrs by Western blot analysis; assay type: functional, cell-based
[12] = molecular target: T2, Nuclear factor erythroid 2-related factor 2 (Homo sapiens); assay: Activation of NRF2 in human HCT116 cells assessed as expression of ERK1/2 at 20 uM up to 24 hrs by Western blot analysis; assay type: cell-based; conditions: HCT-116
HCT-116 [13] = assay: Induction of NQO-1 expression in human HCT116 cells at 20 uM up to 24 hrs by Western blot analysis in presence of MEK1/2 inhibitor PD98059; assay type: functional, cell-based
[14] = molecular target: T2, Nuclear factor erythroid 2-related factor 2 (Homo sapiens); assay: Activation of NRF2 in human HCT116 cells assessed as ERK1/2 phosphorylation at 20 uM after 30 mins to 1 hr by Western blot analysis in presence of MEK1/2 inhibitor PD98059; assay type: cell-based; conditions: HCT-116
HCT-116 [15] = assay: Induction of HO-1 expression in human HCT116 cells at 20 uM up to 24 hrs by Western blot analysis in presence of MEK1/2 inhibitor PD98059; assay type: functional, cell-based
HCT-116 [16] = assay: Induction of Nrf2 expression in human HCT116 cells at 20 uM after 2 hrs by Western blot analysis; assay type: functional, cell-based
HCT-116 [17] = assay: Induction of nuclear translocation of Nrf2 in human HCT116 cells at 20 uM after 24 hrs by Western blot analysis; assay type: functional, cell-based
[18] = molecular target: T1, Keap1/Nrf2 (Homo sapiens); assay: Induction of Nrf2/Keap1 in human HCT116 cells assessed as induction of ARE activity at 80 uM after 12 hrs by luciferase reporter gene assay relative to control; assay type: cell-based; conditions: HCT-116

Compound | fold change (FC) [1] | fold change (FC) [2] | IC50 (HCT-116 [3]) [µM] | further results
Cc1cc(O)c(C(=O)/C=C/c2ccc(Cl)cc2Cl)c(=O)o1 | 5.49 | 3.27 | 88.7 | 
Cc1cc(O)c(C(=O)/C=C/c2ccc([N+](=O)[O-])cc2)c(=O)o1 | 4.77 | 2.48 | 65 | 
COc1ccc(/C=C/C(=O)c2c(O)cc(C)oc2=O)cc1 | 6.48 | 7.37 | > 100 | 
Cc1cc(O)c(C(=O)/C=C/c2ccccc2[N+](=O)[O-])c(=O)o1 | 2.74 | 0.65 | > 100 | 
Cc1cc(O)c(C(=O)/C=C/c2ccc(C#N)cc2)c(=O)o1 | 3.68 | 2.07 | 66 | 
Cc1cc(O)c(C(=O)/C=C/c2ccccc2C(F)(F)F)c(=O)o1 | 4.27 | 2.55 | > 100 | 
Cc1cc(O)c(C(=O)/C=C/c2ccc(-c3ccccc3)cc2)c(=O)o1 | 5.67 | 3.6 | > 100 | 
Cc1cc(O)c(C(=O)/C=C/c2ccc(N(C)C)cc2)c(=O)o1 | 4.55 | 8.09 | > 100 | 
COc1cc(/C=C/C(=O)c2c(O)cc(C)oc2=O)cc(OC)c1OC | 8.58 | 5.25 | > 100 | 
COc1ccc(/C=C/C(=O)c2c(O)cc(C)oc2=O)c(OC)c1 | 8.21 | 6.81 | > 100 | 
Cc1cc(O)c(C(=O)/C=C/c2ccc3ccccc3c2)c(=O)o1 | 1.37 | 2.17 | > 100 | 
CCOc1ccc(/C=C/C(=O)c2c(O)cc(C)oc2=O)cc1 | 4.66 | 5.5 | > 100 | 
CC(C)(C)c1cc(O)ccc1O [E319] |  |  | > 100 | fold change (FC) [18]: 5.08

Further lines, with some results ahead:

fold change (FC) [1] | fold change (FC) [2] | Compound | IC50 (HCT-116 [3]) [µM] | further results
5.86 | 2.08 | COc1ccccc1/C=C/C(=O)c1c(O)cc(C)oc1=O | > 100 | 
1.66 | 3.58 | Cc1cc(O)c(C(=O)/C=C/c2ccc[nH]2)c(=O)o1 | > 100 | 
5.08 | 0.95 | Cc1cc(O)c(C(=O)/C=C/c2ccccc2Cl)c(=O)o1 | > 100 | 
9.65 | 3.68 | Cc1cc(O)c(C(=O)/C=C/c2ccc(F)c(F)c2)c(=O)o1 | 74.9 | 
8 | 1.2 | Cc1cc(O)c(C(=O)/C=C/c2ccc(Cl)c(Cl)c2)c(=O)o1 | > 100 | 
4.21 | 6.84 | Cc1cc(O)c(C(=O)/C=C/c2ccccc2)c(=O)o1 | > 100 | 
6.33 | 5.79 | Cc1cc(O)c(C(=O)/C=C/c2ccc(F)cc2)c(=O)o1 | > 100 | 
7.04 | 3.46 | Cc1cc(O)c(C(=O)/C=C/c2cccc(F)c2)c(=O)o1 | 81.2 | 
4.53 | 5.96 | Cc1cc(O)c(C(=O)/C=C/c2cccs2)c(=O)o1 | > 100 | 
6.97 | 6.28 | Cc1cc(O)c(C(=O)/C=C/c2ccc(Cl)cc2)c(=O)o1 | 87.4 | 
6.93 | 6.98 | Cc1cc(O)c(C(=O)/C=C/c2ccc(F)cc2F)c(=O)o1 | 80.3 | 
3.8 | 5.48 | Cc1cc(O)c(C(=O)/C=C/c2ccco2)c(=O)o1 | > 100 | 
6.46 | 4.51 | Cc1cc(O)c(C(=O)/C=C/c2cccc(Cl)c2)c(=O)o1 | 66.3 | 
7.08 | 3.04 | Cc1cc(O)c(C(=O)/C=C/c2ccccc2F)c(=O)o1 | > 100 | Activity [4]: Active; Activity [5]: Dose-dependent effect; Activity [6]: inactive; Activity (HCT-116 [7]): inactive; Activity (HCT-116 [8]): inactive; Activity (HCT-116 [9]): Active; Activity (HCT-116 [10]): Active; Activity (HCT-116 [11]): Active; Activity [12]: inactive; Activity (HCT-116 [13]): inactive; Activity [14]: inactive; Activity (HCT-116 [15]): inactive; Activity (HCT-116 [16]): Active; Activity (HCT-116 [17]): inactive
